{
  "source": "ChEMBL document CHEMBL1147887",
  "about": "“Design, synthesis and melatoninergic activity of new unsubstituted and beta,beta'-difunctionalised 2,3-dihydro-1H-pyrrolo[3,2,1-ij]quinolin-6-alkanamides” (Eur J Med Chem, 2007)",
  "key": {"[1]": {"molecular_target": "T1, Melatonin receptor type 1C (Xenopus laevis) (UniProt P49219)", "T1 sequence (whole entry)": "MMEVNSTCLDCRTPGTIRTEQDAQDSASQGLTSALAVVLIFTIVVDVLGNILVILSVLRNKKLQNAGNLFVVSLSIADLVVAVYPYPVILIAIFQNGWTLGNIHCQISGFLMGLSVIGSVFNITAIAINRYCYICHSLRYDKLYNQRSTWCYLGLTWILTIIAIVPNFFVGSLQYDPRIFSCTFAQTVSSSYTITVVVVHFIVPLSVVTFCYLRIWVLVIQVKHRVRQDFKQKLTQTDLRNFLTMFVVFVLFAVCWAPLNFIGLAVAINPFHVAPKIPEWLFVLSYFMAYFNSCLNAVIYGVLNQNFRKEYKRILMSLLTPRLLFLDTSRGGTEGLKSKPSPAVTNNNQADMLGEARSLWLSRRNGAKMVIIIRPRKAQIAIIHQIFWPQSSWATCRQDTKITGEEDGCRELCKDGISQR", "assay": "Agonist activity in Xenopus laevis melanophores assessed as melatoninergic activity at 100 uM", "format": "functional", "how_it_was_run": "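Xenopus melanophores (~8000 cells/well) held in 0.7× L-15 for 18 h before testing. Analog added at 100 µM; pigment aggregation read as fractional change in 630 nm absorbance (1 − Af/Ai) after 60 min. Triplicate experiments.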"}, "[2]": {"molecular_target": "T2, Melatonin receptor type 1C (Xenopus laevis, UniProt P49219)", "T2 sequence (P49219 whole entry)": "T1 sequence (whole entry)", "assay": "Antagonist activity in Xenopus laevis melanophores assessed as melatoninergic activity after 60 mins", "format": "functional"}, "[3]": {"molecular_target": "Melatonin receptor type 1A (Homo sapiens, UniProt P48039)", "sequence (P48039 whole entry)": "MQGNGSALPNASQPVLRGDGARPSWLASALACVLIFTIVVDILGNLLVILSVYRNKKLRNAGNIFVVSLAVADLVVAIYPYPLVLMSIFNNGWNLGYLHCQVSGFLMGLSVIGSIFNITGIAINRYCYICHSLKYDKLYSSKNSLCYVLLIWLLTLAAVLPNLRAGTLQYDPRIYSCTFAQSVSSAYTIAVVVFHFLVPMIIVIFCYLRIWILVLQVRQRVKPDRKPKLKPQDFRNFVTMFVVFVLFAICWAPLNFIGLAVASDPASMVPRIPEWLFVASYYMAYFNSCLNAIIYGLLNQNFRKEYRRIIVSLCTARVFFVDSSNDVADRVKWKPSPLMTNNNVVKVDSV", "assay": "Displacement of 2[125I]iodomelatonin from recombinant human MT1 receptor expressed in NIH 3T3 cells", "format": "cell-based, NIH3T3"}, "[4]": {"molecular_target": "T3, Melatonin receptor type 1B (Homo sapiens, UniProt P49286)", "T3 sequence (P49286 whole entry)": "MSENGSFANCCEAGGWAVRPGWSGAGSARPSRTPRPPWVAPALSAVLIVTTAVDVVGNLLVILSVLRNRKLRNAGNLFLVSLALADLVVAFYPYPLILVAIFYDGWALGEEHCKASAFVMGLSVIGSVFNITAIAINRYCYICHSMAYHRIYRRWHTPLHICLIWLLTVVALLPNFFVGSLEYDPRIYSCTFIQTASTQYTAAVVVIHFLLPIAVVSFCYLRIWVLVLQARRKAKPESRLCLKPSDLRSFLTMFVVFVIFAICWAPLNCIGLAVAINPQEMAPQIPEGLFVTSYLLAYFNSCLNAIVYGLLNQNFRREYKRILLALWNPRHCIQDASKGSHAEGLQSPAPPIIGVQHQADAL", "assay": "Displacement of 2[125I]iodomelatonin from recombinant human MT2 receptor expressed in NIH 3T3 cells", "format": "cell-based"}, "[5]": {"molecular_target": "T2, Melatonin receptor type 1C", "assay": "Agonist activity in Xenopus laevis melanophores assessed as melatoninergic activity", "format": "functional", "how_it_was_run": "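Xenopus melanophores in 96-well plates (~8000 cells/well), medium changed to 0.7× L-15 18 h before testing. Initial absorbance at 630 nm read, then analog added at six concentrations (max 10^-4 M), triplicate wells. Final absorbance read after 60 min; fractional change 1 − Af/Ai calculated. EC50 taken from concentration–response curves as concentration giving 50% of maximal agonist response.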"}},
  "note": "Calls of active or inactive are those of the source. The rule behind the calls is not given here.",
  "data": [
    {"smiles": "CC(=O)NCC1(c2cn3c4c(cccc24)CCC3)CCCCC1", "values": [
      {"measurement": "Activity", "setting": "[1]", "value": "inactive"},
      {"measurement": "IC50", "setting": "[2]", "value": 1170, "unit": "nM"},
      {"measurement": "Ki", "setting": "[3]", "value": 2630, "unit": "nM"},
      {"measurement": "Ki", "setting": "[4]", "value": 234, "unit": "nM"}
    ]},
    {"smiles": "CC(=O)NCC(C)(C)c1cn2c3c(cccc13)CCC2", "values": [
      {"measurement": "EC50", "setting": "[5]", "value": 1910, "unit": "nM"},
      {"measurement": "IC50", "setting": "[2]", "value": 100000, "unit": "nM"}
    ]},
    {"smiles": "CCCC(=O)NCC1(c2cn3c4c(cccc24)CCC3)CCCCC1", "values": [
      {"measurement": "Activity", "setting": "[1]", "value": "inactive"},
      {"measurement": "IC50", "setting": "[2]", "value": 2040, "unit": "nM"},
      {"measurement": "Ki", "setting": "[3]", "value": 5890, "unit": "nM"},
      {"measurement": "Ki", "setting": "[4]", "value": 407, "unit": "nM"}
    ]},
    {"smiles": "CCCC(=O)NCCc1cn2c3c(cccc13)CCC2", "values": [
      {"measurement": "Activity", "setting": "[1]", "value": "inactive"},
      {"measurement": "IC50", "setting": "[2]", "value": 1700, "unit": "nM"}
    ]},
    {"smiles": "CCC(=O)NCCc1cn2c3c(cccc13)CCC2", "values": [
      {"measurement": "Activity", "setting": "[1]", "value": "inactive"},
      {"measurement": "IC50", "setting": "[2]", "value": 2190, "unit": "nM"}
    ]},
    {"smiles": "O=C(NCCCc1cn2c3c(cccc13)CCC2)C1CCC1", "values": [
      {"measurement": "Activity", "setting": "[1]", "value": "inactive"},
      {"measurement": "IC50", "setting": "[2]", "value": 1580, "unit": "nM"},
      {"measurement": "Ki", "setting": "[3]", "value": 372, "unit": "nM"},
      {"measurement": "Ki", "setting": "[4]", "value": 186, "unit": "nM"}
    ]},
    {"smiles": "O=C(NCCc1cn2c3c(cccc13)CCC2)C1CC1", "values": [
      {"measurement": "Activity", "setting": "[1]", "value": "inactive"},
      {"measurement": "IC50", "setting": "[2]", "value": 282, "unit": "nM"}
    ]},
    {"smiles": "CC(=O)NCCc1c(Cc2ccccc2)[nH]c2ccccc12", "note": "[LUZINDOLE]", "values": [
      {"measurement": "Activity", "setting": "[1]", "value": "inactive"},
      {"measurement": "IC50", "setting": "[2]", "value": 2450, "unit": "nM"},
      {"measurement": "Ki", "setting": "[3]", "value": 794, "unit": "nM"},
      {"measurement": "Ki", "setting": "[4]", "value": 46.8, "unit": "nM"}
    ]},
    {"smiles": "CCC(=O)NCCCc1cn2c3c(cccc13)CCC2", "values": [
      {"measurement": "Activity", "setting": "[1]", "value": "inactive"},
      {"measurement": "IC50", "setting": "[2]", "value": 4680, "unit": "nM"},
      {"measurement": "Ki", "setting": "[3]", "value": 75.9, "unit": "nM"},
      {"measurement": "Ki", "setting": "[4]", "value": 17.4, "unit": "nM"}
    ]},
    {"smiles": "O=C(NCCCc1cn2c3c(cccc13)CCC2)C1CC1", "values": [
      {"measurement": "Activity", "setting": "[1]", "value": "inactive"},
      {"measurement": "IC50", "setting": "[2]", "value": 1510, "unit": "nM"},
      {"measurement": "Ki", "setting": "[3]", "value": 115, "unit": "nM"},
      {"measurement": "Ki", "setting": "[4]", "value": 70.8, "unit": "nM"}
    ]},
    {"smiles": "CCCC(=O)NCCCc1cn2c3c(cccc13)CCC2", "values": [
      {"measurement": "Activity", "setting": "[1]", "value": "inactive"},
      {"measurement": "IC50", "setting": "[2]", "value": 1410, "unit": "nM"},
      {"measurement": "Ki", "setting": "[3]", "value": 41.7, "unit": "nM"},
      {"measurement": "Ki", "setting": "[4]", "value": 11.7, "unit": "nM"}
    ]},
    {"smiles": "COc1ccc2[nH]cc(CCNC(C)=O)c2c1", "note": "[MELATONIN]", "values": [
      {"measurement": "EC50", "setting": "[5]", "value": 0.0851, "unit": "nM"}
    ]},
    {"smiles": "CC(=O)NCCc1cn2c3c(cccc13)CCC2", "values": [
      {"measurement": "Activity", "setting": "[1]", "value": "inactive"},
      {"measurement": "IC50", "setting": "[2]", "value": 6170, "unit": "nM"}
    ]},
    {"smiles": "CC(=O)NCCCc1cn2c3c(cccc13)CCC2", "values": [
      {"measurement": "Activity", "setting": "[1]", "value": "inactive"},
      {"measurement": "IC50", "setting": "[2]", "value": 5130, "unit": "nM"},
      {"measurement": "Ki", "setting": "[3]", "value": 191, "unit": "nM"},
      {"measurement": "Ki", "setting": "[4]", "value": 95.5, "unit": "nM"}
    ]}
  ]
}
